Bioassay records: PubChem BioAssay, The Scripps Research Institute Molecular Screening Center
ASAP1 GAP inh: blocks human ASAP1-stimulated Arf1 GTP hydrolysis; inhibition, % at 16.5 µM; GDP FP detection; Q9ULH1; 360,000 compounds, 0.19% hits; AID 624377; in the data active = inhibition above about 25%
MBD2 DNA inh: blocks human MBD2 binding to methylated DNA. 370,000 compounds, 0.31% hits. inhibition, % at 4.4 µM. TR-FRET, MBD2 binding to methylated oligonucleotide. Q9UBB5; in the data active = inhibition above about 13%
UHRF1 binding: UHRF1 methyl-DNA binding inhibition; Q96T88; UHRF1 binding to methylated oligo, TR-FRET; inhibition, % at 4.4 µM; 370,000 compounds, 0.75% hits; AID 687016; in the data active = inhibition above about 21%;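 also: UHRF1 SRA domain binding a hemimethylated CpG hairpin DNA probe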
LEDGF integ inh: blocks HIV-1 LEDGF/p75-dependent DNA integration; 370,000 compounds, 0.64% hits; TR-FRET IN-LEDGF/p75 DNA integration, Eu/Cy5; AID 743269; inhibition, % at 3.7 µM;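 active = inhibition above the screen-wide mean plus 3 SD, cut at about 13% in these data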;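 also: signal is the Cy5 over europium emission ratio at 671 and 618 nm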
TDP2 absorb: TDP2 (human) inhibition, absorbance primary screen | recombinant TDP2, T5PNP hydrolysis, p-nitrophenol absorbance 415 nm | inhibition, % at 12.8 µM | O95551 | 370,000 compounds, 0.34% hits;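 active = inhibition above the mean of all tested compounds plus 3 SD, set per campaign, cut at about 25% in these data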
Target sequence (O95551 whole entry, looked up): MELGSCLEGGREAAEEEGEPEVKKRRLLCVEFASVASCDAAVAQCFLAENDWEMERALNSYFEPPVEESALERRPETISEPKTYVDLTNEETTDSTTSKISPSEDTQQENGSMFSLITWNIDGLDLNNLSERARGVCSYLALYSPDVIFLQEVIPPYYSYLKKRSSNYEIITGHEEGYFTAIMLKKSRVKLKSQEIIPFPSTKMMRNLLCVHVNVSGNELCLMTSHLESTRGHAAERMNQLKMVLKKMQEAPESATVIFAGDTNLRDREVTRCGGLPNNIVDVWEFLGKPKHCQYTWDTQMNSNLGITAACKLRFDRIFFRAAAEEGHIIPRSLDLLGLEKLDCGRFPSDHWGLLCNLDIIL
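Read-out basis: percent inhibition. System: recombinant human TDP2. Buffer or medium: Mg2+-containing Tris-HCl buffer, pH 7.5. Repeats: single replicate. Timing: reaction 2 h, 37 °C. Benchmarks: high control without enzyme, low control DMSO plus TDP2. Probe or stimulus: 5 mM T5PNP. Doses: 12.8 µM only. Measured by: epi absorbance of p-nitrophenol freed from T5PNP by hydrolysis.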
ARFGAP1 inhibitor: inhibitors of rat ARFGAP1. inhibition, % at 16.5 µM. 360,000 compounds, 0.26% hits. Q62848. Arfgap1-stimulated ARF1 GTP hydrolysis, GDP FP detection. AID 651572;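 active = inhibition above a per-plate limit, mean inhibition of low control wells plus 3 SD, cut at about 25% in these data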
Target sequence (Q62848 1-136 limits assumed): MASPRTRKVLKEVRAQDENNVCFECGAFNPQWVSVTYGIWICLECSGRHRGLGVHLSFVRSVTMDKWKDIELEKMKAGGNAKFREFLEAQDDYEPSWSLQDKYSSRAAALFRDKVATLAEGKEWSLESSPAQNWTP
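Material: truncated rat Arfgap1 GAP domain; Incubation: compound-enzyme preincubation 20 min, reaction 120 min, detection 60 min, 25 °C; Read-out: percent inhibition of Arfgap1-stimulated GTP hydrolysis; Technique: FP, GDP Alexa 633 tracer displaced from anti-GDP antibody, 620/688 nm; Controls: No-Arfgap1 wells (100%) versus DMSO full-reaction wells (0%); Replication: single well per compound.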
IN multimer act: activates HIV-1 integrase multimerization in LEDGF counter-screen; shares compounds with LEDGF integ inh; TR-FRET HIV-1 integrase multimerization, biochemical; activation, % at 7.7 µM; 2,000 compounds, 17% hits; AID 1053131; in the data active = activation above about 8.9%
TRFRET interf: optically interferes with TR-FRET readout in LEDGF counter-screen. TR-FRET optical interference counterscreen, HIV-1 IN multimerization. 2,000 tested, under 10 active. inhibition, % at 7.7 µM. shares compounds with LEDGF integ inh. AID 1053135;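 active = inhibition above the mean over all tested compounds plus 3 SD, which no compound reached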
IN-LEDGF confirm: confirmation of HIV-1 LEDGF/p75-dependent integration inhibitors; shares compounds with LEDGF integ inh; TR-FRET LEDGF/p75-dependent HIV-1 integration, biochemical; inhibition, % at 3.7 µM; 2,000 compounds, 36% hits; in the data active = inhibition above about 14%
Hits are given with their value; n = inactive; x = no result given. Rows were chosen to be rich in hits. Some 2% of all compounds tested hit in one or more screens of this group.

SMILES | ASAP1 GAP inh | MBD2 DNA inh | UHRF1 binding | LEDGF integ inh | TDP2 absorb | ARFGAP1 inhibitor | IN multimer act | TRFRET interf | IN-LEDGF confirm
COCCCNC(=O)CSc1nnc(-c2cccnc2)n1C1CCCCC1 | x | n | n | n | n | x | x | x | x
O=C(NCC(O)c1ccc([N+](=O)[O-])cc1)Nc1ccccc1 (centres undefined) | n | n | n | n | n | n | x | x | x
CC(=O)Nc1ccc(S(=O)(=O)N2CCN(c3cc(C)nc4ccccc34)CC2)cc1 | n | n | n | n | n | n | x | x | x
Cc1ncc([N+](=O)[O-])n1CC(=O)Nc1cc(Cl)ccc1Cl | n | n | n | 52 | n | n | n | n | n
COc1cccc(OC(C)CCN2CCC(C(O)(c3ccccc3)c3ccccc3)CC2)c1 (centres undefined) | x | n | n | n | n | x | x | x | x
CCCNCC1C(Oc2ccc(Cl)cc2Cl)C(=O)N1c1cccc(C)c1C (centres undefined) | n | n | n | n | n | n | x | x | x
O=C(N/N=C/C=C/c1ccco1)/C(=C/c1ccccc1)NC(=O)c1ccccc1 | n | n | n | 18 | n | n | n | n | 29
CC(=O)N1CCN(c2ccc(NCc3cccc(C)c3)cc2)CC1 | n | n | n | 14.2 | n | n | n | n | n
Cc1ccc(CNC(=O)c2cc3c(=O)n4ccccc4nc3n(Cc3ccco3)c2=N)cc1 | n | n | n | 16 | n | n | 9.2 | n | 21
S=C(Nc1ccccc1Br)OCCN1CCCC12CCC(c1ccccc1)CC2 (centres undefined) | x | n | n | n | n | x | x | x | x
O=C1c2cc(O)c(O)cc2OC(c2ccc(O)c(O)c2)C1O (centres undefined) | n | n | n | 49 | n | n | 15 | n | 55
Cc1ccc(Cl)cc1-c1ccc(C=Nc2ccc(N3CCOCC3)cc2)o1 | n | n | n | 28 | n | n | n | n | n
COC(=O)[C@]12C[C@H](CC(=O)N3CCCCC3)C(=O)N(CCc3ccc(OC)c(OC)c3)C1=C[C@H](C(C)C)O[C@@H]2C1CC1 | x | n | n | n | n | x | x | x | x
CCCCCOC(=O)CC(C(=O)OCCCCC)N1CCCCC1 (centres undefined) | n | n | n | 14 | n | n | n | n | n
CCN(CC)CCCN1C(=O)C(=O)/C(=C(/O)c2cc(C)ccc2C)C1c1cccnc1 (centres undefined) | n | n | n | n | n | n | x | x | x
O=C(CNS(=O)(=O)c1ccc(Cl)cc1)N1CCN(c2ccc(F)cc2)CC1 | n | n | n | n | n | n | x | x | x
COC(=O)[C@]12C[C@H](CC(=O)N3CCCCC3)C(=O)N(Cc3ccc(Cl)cc3Cl)C1=C[C@H](COCc1ccccc1)O[C@@H]2C | x | n | n | n | n | x | x | x | x
COc1cc(C=C2C(=O)C=CC2=O)ccc1O | n | 102 | 97 | 93 | n | n | n | n | 24
CC(=O)N(C)c1ccc(N=Cc2cc3c(cc2[N+](=O)[O-])OCO3)cc1 | n | n | n | 43 | 37 | n | n | n | 51
O=C(c1ccc(F)cc1)C1CCN(c2ncnc3sccc23)CC1 | x | n | n | n | n | x | x | x | x
CCOC(=O)c1c(NC(=O)CSc2nnc(CNC(=O)c3ccco3)n2C)sc2c1CCC2 | n | n | n | 60 | n | n | n | n | n
COc1ccc(OC)c(S(=O)(=O)Nc2ccc(C(=O)Nc3cc(C)on3)cc2)c1 | x | n | n | n | n | x | x | x | x
Cc1ccn2c(=O)nc(SCC(=O)N3CCCCCC3)nc2c1 | n | n | n | n | n | n | x | x | x
CCc1ccc(OC(=O)/C=C/c2ccco2)cc1 | n | n | n | 15 | n | n | n | n | n
C#CCNC(=O)C[C@H]1C(=O)N(Cc2ccc(OC)cc2)C2=CCCCC[C@@]21C(=O)OC | x | n | n | n | n | x | x | x | x
Oc1ccc(-c2csc(Nc3ncccn3)n2)cc1O | n | n | n | 17 | n | n | 27 | n | n
O=C(O)CSc1nnc(NC(=O)c2ccc3c(c2)OCO3)s1 | n | n | n | n | n | n | x | x | x
O=C1c2cccc3cccc(c23)C(=O)N1Cc1cccnc1 | n | n | n | n | n | n | x | x | x
